Measurements from paper PMC2606940 (The Journal of General Physiology, 2009).
Residue numbers refer to the chain shown, from its start. Where two headings read alike, the source gives them in different places.

Key:
CLC-0 E166Q mutant = molecular target: T1, CLC-0 E166Q mutant (Torpedo marmorata, UniProt P21564, C212S/E166Q); assay: Single-channel recordings, channels expressed in Xenopus oocytes; assay type: cell-based; conditions: 0.1 mM CPA; −100 mV
T1 sequence (P21564 1-805 E166Q/C212S): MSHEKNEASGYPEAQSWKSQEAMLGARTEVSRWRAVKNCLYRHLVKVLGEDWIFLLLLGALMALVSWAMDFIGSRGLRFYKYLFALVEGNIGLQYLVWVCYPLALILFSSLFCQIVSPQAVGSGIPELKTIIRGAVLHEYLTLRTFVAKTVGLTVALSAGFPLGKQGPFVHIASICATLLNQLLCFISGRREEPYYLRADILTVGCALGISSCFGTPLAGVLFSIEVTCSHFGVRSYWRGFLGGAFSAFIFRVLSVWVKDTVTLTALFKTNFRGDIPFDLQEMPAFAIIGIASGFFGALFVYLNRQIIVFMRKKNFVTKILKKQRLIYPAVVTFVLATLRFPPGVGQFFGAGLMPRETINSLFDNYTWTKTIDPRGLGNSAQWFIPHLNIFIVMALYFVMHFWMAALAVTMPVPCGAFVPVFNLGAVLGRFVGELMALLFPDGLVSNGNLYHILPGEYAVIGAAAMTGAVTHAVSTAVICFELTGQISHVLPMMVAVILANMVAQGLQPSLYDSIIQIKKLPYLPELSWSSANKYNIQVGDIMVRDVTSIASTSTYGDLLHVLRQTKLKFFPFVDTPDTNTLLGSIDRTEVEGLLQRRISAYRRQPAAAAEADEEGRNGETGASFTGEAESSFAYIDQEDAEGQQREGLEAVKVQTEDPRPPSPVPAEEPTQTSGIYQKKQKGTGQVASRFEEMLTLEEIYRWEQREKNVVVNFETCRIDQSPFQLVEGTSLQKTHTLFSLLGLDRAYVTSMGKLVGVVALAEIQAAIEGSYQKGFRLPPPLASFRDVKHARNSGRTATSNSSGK
How it was run: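 Single channels were expressed in Xenopus oocytes from cRNA made from a pBluescript construct. Currents were recorded at −100 mV with cytoplasmic CPA at 100 μM, filtered at 200 Hz (four-pole Bessel) and digitized at 1 kHz. Average dwell time of nonconducting events was analysed from the single-channel traces.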

[1] = molecular target: T2, CLC-0 E166C/E127Q/K519M mutant (Torpedo marmorata, UniProt P21564, C212S/E127Q/E166C/K519M); assay type: cell-based; conditions: for IC50: read-out: Apparent affinity (K1/2)
T2 sequence (P21564 1-805 E127Q/E166C/C212S/K519M): T1 sequence (P21564 1-805 E166Q/C212S) with E127Q, Q166C, K519M
How it was run: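 CLC-0 mutants (C212S background) were lipofectamine-transfected into HEK293 cells and recorded 1–3 d later from inside-out patches. Pipette and bath contained 130 mM NaCl, 5 MgCl2, 10 HEPES and 1 EGTA (pH 7.4). Test compound was perfused onto the cytoplasmic side. A +80 mV prepulse preceded steps to steady state. The last-10-ms current was normalized to bracketing blocker-free controls and fitted to a Langmuir function for K1/2.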

In the case of `O=C(O)COc1ccc(Cl)cc1` [CPA, p-chlorophenoxy acetate], the “long blocked state in single-channel trace” value (CLC-0 E166Q mutant) is reported as “absent”, the IC50 ([1]; −40 mV) is reported as 457 ± 30 µM and the IC50 ([1]; −60 mV) is reported as 240 ± 13 µM. For the same compound, the IC50 ([1]; −80 mV) was 132 ± 6 µM, the IC50 ([1]; −100 mV) was 75 ± 3 µM and the IC50 ([1]; −120 mV) was 47 ± 3 µM. The IC50 ([1]; −140 mV) was 31 ± 2 µM, the IC50 ([1]; −160 mV) was 22 ± 2 µM and the apparent koff ([1]; −160 mV) was 11.4 s⁻¹. For the same compound, the apparent kon ([1]; −160 mV) was 460000 M⁻¹ s⁻¹.
